Experimental data as given in ChEMBL document CHEMBL4400550, “Designing Dual Inhibitors of Anaplastic Lymphoma Kinase (ALK) and Bromodomain-4 (BRD4) by Tuning Kinase Selectivity” (J Med Chem, 2019).
Converted amounts (≈) assume the structure as drawn. The source made the active and inactive calls. No cut-off for these calls is given here.

Experiments:
[1] = biological target: T1, ALK tyrosine kinase receptor (Homo sapiens, UniProt Q9UM73, F1174L); test: Displacement of kinase tracer 236 from human N-terminal GST-tagged ALK F1174L mutant (1058 to 1620 residues) after 60 mins by LanthaScreen Eu--kinase binding assay
Procedure, shortened: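 LanthaScreen Eu binding assay. Mix 5 nM ALK F1174L, 30 nM Kinase Tracer 236 and 2 nM Eu-anti-GST antibody in 50 mM HEPES pH 7.5, 10 mM MgCl2, 1 mM EGTA, 0.01% Brij-35, 1 mM DTT. Compound runs 0.5 nM–100 μM in 1% DMSO. Incubate 60 min at room temperature. Read the 665 nm acceptor/donor emission ratio; fit log(inhibitor) vs ratio with a variable-slope equation.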

[2] = biological target: T2, Bromodomain-containing protein 4 (Homo sapiens, UniProt O60885)
[3] = biological target: T2, Bromodomain-containing protein 4; test: Binding affinity to BRD4 (unknown origin) by isothermal calorimetry
[4] = biological target: T3, Serine/threonine-protein kinase PLK1 (Homo sapiens, UniProt P53350); test: Inhibition of PLK1 (unknown origin) using Ser/Thr 16 as substrate after 60 mins by Z-LYTE activity assay
[5] = biological target: T3, Serine/threonine-protein kinase PLK1; test: Inhibition of PLK1 (unknown origin) at 10 nM using Ser/Thr 16 as substrate after 60 mins by Z-LYTE activity assay
Procedure, shortened: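 PLK-1 Z'-LYTE activity assay run externally through the SelectScreen kinase profiling service. Percentage inhibition is measured at 10 nM compound.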

[6] = biological target: T2, Bromodomain-containing protein 4; test: Inhibition of full-length C-terminal NanoLuc-tagged BRD4 BD1 (unknown origin) expressed in human HEK293 cells after 2 hrs by NanoBRET target engagement assay; assay type: cell-based
[7] = biological target: T4, ALK tyrosine kinase receptor (Homo sapiens, UniProt Q9UM73); test: Inhibition of full-length C-terminal NanoLuc-tagged ALK (unknown origin) expressed in human HEK293 cells after 2 hrs by NanoBRET target engagement assay; assay type: cell-based
Target sequence in this assay (Q9UM73 whole entry): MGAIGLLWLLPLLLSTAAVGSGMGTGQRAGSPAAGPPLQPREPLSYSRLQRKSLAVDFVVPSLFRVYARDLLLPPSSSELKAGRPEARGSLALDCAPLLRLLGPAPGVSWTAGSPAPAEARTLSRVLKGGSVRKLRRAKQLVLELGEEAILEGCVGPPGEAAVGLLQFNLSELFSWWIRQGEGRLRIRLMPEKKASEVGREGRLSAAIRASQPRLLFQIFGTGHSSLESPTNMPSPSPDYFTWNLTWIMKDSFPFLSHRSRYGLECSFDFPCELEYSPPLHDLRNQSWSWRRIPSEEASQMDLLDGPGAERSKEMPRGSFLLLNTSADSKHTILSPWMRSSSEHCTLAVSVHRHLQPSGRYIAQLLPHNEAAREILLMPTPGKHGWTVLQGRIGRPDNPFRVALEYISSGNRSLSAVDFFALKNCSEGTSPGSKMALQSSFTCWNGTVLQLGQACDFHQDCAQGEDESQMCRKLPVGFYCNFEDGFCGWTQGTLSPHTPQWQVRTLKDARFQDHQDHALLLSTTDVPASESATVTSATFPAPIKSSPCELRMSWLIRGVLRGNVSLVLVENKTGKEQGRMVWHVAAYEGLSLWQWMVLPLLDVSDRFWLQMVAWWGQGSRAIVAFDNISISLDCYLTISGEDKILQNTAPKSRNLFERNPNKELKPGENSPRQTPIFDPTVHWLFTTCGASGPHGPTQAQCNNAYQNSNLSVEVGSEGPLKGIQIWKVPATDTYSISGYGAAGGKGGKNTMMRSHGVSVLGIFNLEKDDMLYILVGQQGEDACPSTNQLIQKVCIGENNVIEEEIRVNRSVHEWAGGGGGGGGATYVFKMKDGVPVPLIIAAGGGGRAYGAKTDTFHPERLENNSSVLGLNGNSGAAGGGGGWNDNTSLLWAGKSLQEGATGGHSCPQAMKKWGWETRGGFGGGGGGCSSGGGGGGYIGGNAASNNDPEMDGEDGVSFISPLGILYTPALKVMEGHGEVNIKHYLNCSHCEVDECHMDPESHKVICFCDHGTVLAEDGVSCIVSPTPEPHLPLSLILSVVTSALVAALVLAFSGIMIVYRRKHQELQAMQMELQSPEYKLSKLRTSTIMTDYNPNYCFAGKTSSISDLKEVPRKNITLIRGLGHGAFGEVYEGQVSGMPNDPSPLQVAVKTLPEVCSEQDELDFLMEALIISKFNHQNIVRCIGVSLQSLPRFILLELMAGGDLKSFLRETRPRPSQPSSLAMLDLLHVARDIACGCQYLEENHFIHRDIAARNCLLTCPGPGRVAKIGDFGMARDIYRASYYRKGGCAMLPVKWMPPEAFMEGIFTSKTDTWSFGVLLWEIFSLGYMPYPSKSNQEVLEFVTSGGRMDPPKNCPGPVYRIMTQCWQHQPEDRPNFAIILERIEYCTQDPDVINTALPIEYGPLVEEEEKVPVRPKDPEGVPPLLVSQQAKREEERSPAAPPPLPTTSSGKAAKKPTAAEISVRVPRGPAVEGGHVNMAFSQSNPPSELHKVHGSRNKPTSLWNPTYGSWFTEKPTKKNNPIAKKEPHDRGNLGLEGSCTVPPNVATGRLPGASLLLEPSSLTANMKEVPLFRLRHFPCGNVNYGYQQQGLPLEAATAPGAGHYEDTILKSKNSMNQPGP

[8] = Solubility of the compound in phosphate buffer at pH 7.4 b HPLC analysis; assay type: physicochemical
Procedure, shortened: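 Solubility measured by in-house HPLC method from phosphate buffer at pH 7.4.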

[9] = Permeability of the compound at pH 7.4 by PAMPA; assay type: ADME; conditions: read-out: permeability
[10] = Partition coefficient, log P of the compound; assay type: physicochemical; conditions: octanol/water
[11] = Lipophilicity, log D of the compound at pH 7.4; assay type: physicochemical; conditions: buffer
[12] = biological target: T4, ALK tyrosine kinase receptor; test: Binding affinity to wild type human ALK (1088 to 1409 residues) expressed in mammalian expression system by kinome scan-based assay
Target sequence in this assay (Q9UM73 whole entry): as above

[13] = biological target: T5, Insulin receptor (Homo sapiens, UniProt P06213); test: Binding affinity to human INSR (997 to 1318 residues) expressed in mammalian expression system by kinome scan-based assay
[14] = biological target: T3, Serine/threonine-protein kinase PLK1; test: Binding affinity to human PLK1 (33 to 325 residues) expressed in mammalian expression system by kinome scan-based assay
[15] = biological target: T6, Serine/threonine-protein kinase PLK3 (Homo sapiens, UniProt Q9H4B4); test: Binding affinity to human PLK3 (42 to 334 residues) expressed in mammalian expression system by kinome scan-based assay
Target sequence in this assay (Q9H4B4 whole entry, the tested form may be a part): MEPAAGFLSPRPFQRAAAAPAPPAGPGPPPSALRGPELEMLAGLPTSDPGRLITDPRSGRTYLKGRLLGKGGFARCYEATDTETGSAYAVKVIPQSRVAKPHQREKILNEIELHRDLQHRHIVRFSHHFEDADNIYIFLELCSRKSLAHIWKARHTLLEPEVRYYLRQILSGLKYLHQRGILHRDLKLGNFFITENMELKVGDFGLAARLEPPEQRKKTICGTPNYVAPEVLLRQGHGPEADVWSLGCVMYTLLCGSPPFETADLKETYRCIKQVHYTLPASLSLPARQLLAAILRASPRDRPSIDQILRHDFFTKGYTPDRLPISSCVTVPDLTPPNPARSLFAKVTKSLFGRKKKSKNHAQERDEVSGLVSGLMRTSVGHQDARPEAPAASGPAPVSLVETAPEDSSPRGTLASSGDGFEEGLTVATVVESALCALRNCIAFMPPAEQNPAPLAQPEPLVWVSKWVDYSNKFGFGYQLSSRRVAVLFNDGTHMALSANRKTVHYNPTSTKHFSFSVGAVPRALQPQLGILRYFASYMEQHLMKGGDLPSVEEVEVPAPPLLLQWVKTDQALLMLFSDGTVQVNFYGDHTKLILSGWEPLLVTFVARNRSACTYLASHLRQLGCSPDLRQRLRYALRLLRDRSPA

[16] = biological target: T1, ALK tyrosine kinase receptor; test: Binding affinity to human ALK F1174L mutant (1088 to 1409 residues) expressed in mammalian expression system by kinome scan-based assay
[17] = biological target: T4, ALK tyrosine kinase receptor; test: Binding affinity to wild type human ALK (1088 to 1409 residues) expressed in mammalian expression system assessed as unbound protein level at 1 uM by kinome scan-based assay
Procedure, shortened: (§1)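 Single-point KINOMEscan (scanEDGE) competition binding at 1 μM compound. Read-out is %Ctrl, with DMSO set as 100%Ctrl; lower values mean stronger binding.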
Target sequence in this assay (Q9UM73 19-1620 limits assumed): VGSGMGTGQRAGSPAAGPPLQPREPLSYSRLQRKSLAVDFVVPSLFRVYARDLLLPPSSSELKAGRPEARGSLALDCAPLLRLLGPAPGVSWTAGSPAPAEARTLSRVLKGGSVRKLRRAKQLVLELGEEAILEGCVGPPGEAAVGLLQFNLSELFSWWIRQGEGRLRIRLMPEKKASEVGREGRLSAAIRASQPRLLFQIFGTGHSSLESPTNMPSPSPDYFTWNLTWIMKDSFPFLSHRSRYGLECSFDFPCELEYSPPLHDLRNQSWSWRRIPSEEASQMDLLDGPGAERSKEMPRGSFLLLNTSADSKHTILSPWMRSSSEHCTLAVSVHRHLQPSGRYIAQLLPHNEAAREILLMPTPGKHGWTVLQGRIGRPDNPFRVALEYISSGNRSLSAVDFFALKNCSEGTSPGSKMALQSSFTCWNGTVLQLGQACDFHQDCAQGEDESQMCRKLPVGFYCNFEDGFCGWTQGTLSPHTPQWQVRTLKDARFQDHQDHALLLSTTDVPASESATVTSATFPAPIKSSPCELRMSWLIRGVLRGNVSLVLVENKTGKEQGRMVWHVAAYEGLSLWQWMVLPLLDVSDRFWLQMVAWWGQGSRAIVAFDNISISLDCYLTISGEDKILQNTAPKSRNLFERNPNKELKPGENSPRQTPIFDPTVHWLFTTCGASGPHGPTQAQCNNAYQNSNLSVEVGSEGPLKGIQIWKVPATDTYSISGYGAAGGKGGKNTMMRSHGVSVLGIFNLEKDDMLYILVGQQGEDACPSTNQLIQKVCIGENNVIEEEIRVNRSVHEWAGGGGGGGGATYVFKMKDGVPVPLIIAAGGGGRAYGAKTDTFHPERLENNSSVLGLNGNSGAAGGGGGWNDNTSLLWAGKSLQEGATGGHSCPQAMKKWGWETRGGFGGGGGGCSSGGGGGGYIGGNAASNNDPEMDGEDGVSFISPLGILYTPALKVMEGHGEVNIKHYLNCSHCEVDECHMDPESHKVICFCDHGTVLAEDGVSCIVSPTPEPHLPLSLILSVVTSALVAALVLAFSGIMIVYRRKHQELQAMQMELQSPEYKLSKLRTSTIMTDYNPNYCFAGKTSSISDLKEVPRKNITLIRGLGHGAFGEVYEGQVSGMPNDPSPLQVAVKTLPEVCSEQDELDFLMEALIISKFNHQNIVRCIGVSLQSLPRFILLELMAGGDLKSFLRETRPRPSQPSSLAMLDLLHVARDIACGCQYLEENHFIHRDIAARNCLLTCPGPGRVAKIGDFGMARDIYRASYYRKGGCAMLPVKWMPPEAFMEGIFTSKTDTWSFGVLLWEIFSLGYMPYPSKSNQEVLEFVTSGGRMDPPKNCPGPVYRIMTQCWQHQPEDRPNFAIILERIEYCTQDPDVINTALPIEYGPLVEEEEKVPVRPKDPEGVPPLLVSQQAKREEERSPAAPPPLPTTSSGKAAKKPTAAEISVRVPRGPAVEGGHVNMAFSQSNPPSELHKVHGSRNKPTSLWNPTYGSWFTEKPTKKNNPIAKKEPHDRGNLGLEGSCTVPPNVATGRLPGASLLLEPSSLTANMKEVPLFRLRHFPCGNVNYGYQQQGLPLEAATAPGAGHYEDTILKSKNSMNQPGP

[18] = biological target: T5, Insulin receptor; test: Binding affinity to human INSR (997 to 1318 residues) expressed in mammalian expression system assessed as unbound protein level at 1 uM by kinome scan-based assay; procedure, shortened: as §1
[19] = biological target: T3, Serine/threonine-protein kinase PLK1; test: Binding affinity to human PLK1 (33 to 325 residues) expressed in mammalian expression system assessed as unbound protein level at 1 uM by kinome scan-based assay; procedure, shortened: as §1
[20] = biological target: T6, Serine/threonine-protein kinase PLK3; test: Binding affinity to human PLK3 (42 to 334 residues) expressed in mammalian expression system assessed as unbound protein level at 1 uM by kinome scan-based assay; procedure, shortened: as §1
Target sequence in this assay (Q9H4B4 whole entry, looked up, the tested form may be a part): as the sequence (Q9H4B4 whole entry, the tested form may be a part) above

[21] = biological target: T1, ALK tyrosine kinase receptor; test: Inhibition of ALK F1174L mutant auto-phosphorylation in human Kelly cells after 3 hrs by MSD assay; assay type: cell-based
[22] = test system: HeLa; test: Induction of cell cycle arrest in human HeLa cells at 4 to 10 uM after 24 hrs by propidium iodide-staining based flow cytometry; assay type: functional
[23] = species on record: Homo sapiens; test: Selectivity ratio of IC50 for PLK1 (unknown origin) to IC50 for human N-terminal GST-tagged ALK F1174L mutant (1058 to 1620 residues)
[24] = species on record: Homo sapiens; test: Selectivity ratio of IC50 for PLK1 in human HeLa cells to IC50 for human N-terminal GST-tagged ALK F1174L mutant (1058 to 1620 residues); assay type: cell-based

T3 sequence (P53350 whole entry): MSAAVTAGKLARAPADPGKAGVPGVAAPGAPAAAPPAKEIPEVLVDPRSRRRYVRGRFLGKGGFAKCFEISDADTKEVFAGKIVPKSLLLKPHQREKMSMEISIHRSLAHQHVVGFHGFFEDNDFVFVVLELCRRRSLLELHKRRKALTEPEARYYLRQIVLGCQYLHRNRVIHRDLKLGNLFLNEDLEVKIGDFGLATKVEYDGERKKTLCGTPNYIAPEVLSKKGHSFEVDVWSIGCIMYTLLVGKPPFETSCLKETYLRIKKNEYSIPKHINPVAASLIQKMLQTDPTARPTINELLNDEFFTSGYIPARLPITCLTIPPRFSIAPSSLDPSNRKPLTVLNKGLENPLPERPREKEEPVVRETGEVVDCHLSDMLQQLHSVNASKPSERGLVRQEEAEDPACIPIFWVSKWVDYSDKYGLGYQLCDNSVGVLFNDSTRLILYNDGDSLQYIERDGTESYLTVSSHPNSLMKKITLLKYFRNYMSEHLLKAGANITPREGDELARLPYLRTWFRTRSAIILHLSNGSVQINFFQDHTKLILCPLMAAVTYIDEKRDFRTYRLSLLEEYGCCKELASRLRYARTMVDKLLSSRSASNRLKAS
T1 sequence (Q9UM73 19-1620 F1174L limits assumed): as the sequence (Q9UM73 19-1620 limits assumed) above, with F1156L counted along it

SMILES | IC50 [1] | deltaTm [2] | Kd [3] | IC50 [4] | further results
CCOc1cc(C2CCN(C)CC2)ccc1Nc1ncc2c(n1)N(Cc1scnc1C)[C@H](CC)C(=O)N2C | 370 nM | 4.6 K |  |  | 
CCOc1cc(C2CCN(C)CC2)ccc1Nc1ncc2c(n1)N(Cc1cccc(Br)c1)[C@H](CC)C(=O)N2C | 290 nM | 5 K | 120 nM | 540 nM | 
CCOc1cc(C2CCN(C)CC2)ccc1Nc1ncc2c(n1)N(Cc1cccc(OC)c1)[C@H](CC)C(=O)N2C | 350 nM | 5.1 K |  |  | 
CCOc1cc(C2CCN(C)CC2)ccc1Nc1ncc2c(n1)N(Cc1cccc(C#N)c1)[C@H](CC)C(=O)N2C | 370 nM | 4.8 K | 78 nM | 1800 nM | 
CC[C@@H]1C(=O)N(C)c2cnc(Nc3ccc(C(=O)NC4CCN(C)CC4)cc3OCC(C)C)nc2N1C1CCCC1 | 1700 nM | 7.2 K | 73 nM |  | inhibition [5]: 43%
CCOc1cc(C2CCN(C)CC2)ccc1Nc1ncc2c(n1)N(Cc1ccccc1)[C@H](CC)C(=O)N2C | 85 nM | 4.7 K | 54 nM | 290 nM | IC50 [6]: 540 nM; IC50 [7]: 1640 nM
CCOc1cc(C(=O)NC2CCN(C)CC2)ccc1Nc1ncc2c(n1)N(C1CCCC1)[C@H](CC)C(=O)N2C | 380 nM | 6 K | 81 nM | 12 nM | 
CC[C@@H]1C(=O)N(C)c2cnc(Nc3ccc(C4CCN(C)CC4)cc3OC)nc2N1C1CCCC1 | 290 nM | 5.4 K | 80 nM | 9.9 nM | 
CCOc1cc(C(=O)NC2CCN(C)CC2)ccc1Nc1ncc2c(n1)N(C1CCCC1)CC(=O)N2C | 520 nM | 0.2 K |  |  | inhibition [5]: 32%
CCOc1cc(C2CCN(C)CC2)ccc1Nc1ncc2c(n1)N(Cc1sccc1C)[C@H](CC)C(=O)N2C | 63 nM | 5.4 K | 63 nM | 68 nM | IC50 [6]: 310 nM; IC50 [7]: 1020 nM
CCOc1cc(C2CCN(C)CC2)ccc1Nc1ncc2c(n1)N(Cc1ccccc1Br)[C@H](CC)C(=O)N2C | 150 nM | 2.9 K |  |  | 
CCOc1cc(C(=O)NC2CCN(C)CC2)ccc1Nc1ncc2c(n1)N(C1CCCC1)[C@@H](CC)C(=O)N2C | 3400 nM | -0.2 K |  |  | inhibition [5]: 19%
CCOc1cc(C2CCN(C)CC2)ccc1Nc1ncc2c(n1)N(Cc1cc(C)cs1)[C@H](CC)C(=O)N2C | 17 nM | 7.1 K | 44 nM | 125 nM | solubility [8]: 90 µM (≈ 48.1 µg/mL); Papp [9]: 49 ×10⁻⁶ cm/s; logP [10]: 6.1; logD [11]: 4.2; Kd [12]: 89 nM; Kd [13]: 190 nM; Kd [14]: 11 nM; Kd [15]: 160 nM; Kd [16]: 23 nM; Activity [17]: 7.1%; Activity [18]: 25%; Activity [19]: 1%; Activity [20]: 25%; IC50 [21]: 1500 nM; IC50 [6]: 260 nM; IC50 [7]: 470 nM; Activity [22]: Active; Ratio IC50 [23]: 7; Ratio [24]: > 10
CCOc1cc(C(=O)NC2CCN(C)CC2)ccc1Nc1ncc2c(n1)N(Cc1cccc(Br)c1)[C@H](CC)C(=O)N2C | 490 nM | 6.7 K | 73 nM | 110 nM | 
CCOc1cc(C2CCN(C)CC2)ccc1Nc1ncc2c(n1)N(Cc1ccc(C)s1)[C@H](CC)C(=O)N2C | 220 nM | 8.3 K |  |  | 
CCOc1cc(C2CCN(C)CC2)ccc1Nc1ncc2c(n1)N(Cc1ccc(Br)cc1)[C@H](CC)C(=O)N2C | 680 nM | 5.8 K |  |  | 
CCOc1cc(C(=O)NC2CCN(C)CC2)ccc1Nc1ncc2c(n1)N(Cc1ccccc1)[C@H](CC)C(=O)N2C | 440 nM | 4.1 K | 69 nM | 84 nM | 
CCOc1cc(C2CCN(C)CC2)ccc1Nc1ncc2c(n1)N(Cc1cccc(Cl)c1)[C@H](CC)C(=O)N2C | 210 nM | 6.2 K | 130 nM | 540 nM | 
